Measurements: PubChem BioAssay AID1885 (Broad Institute, 2009)
Hit rate of the full screen: of about 300,000 compounds, about 4,400 (1.5%) were called active. The sample as a whole holds a higher share of actives than the screen did. A number with no mark means an inactive call.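 The calls were made as follows: active = mean inhibition across valid replicates above about 55% (limit read from the data); inconclusive = mean below that limit but half or more replicates reach it; inactive = mean below it, under half of replicates reach it.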

Experiment: inhibitors of intracellular T. cruzi growth, primary screen, luminescence, NIH3T3 host cells (AID 1885);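 also: signal also drops with host cell toxicity which is not excluded here; 0% = plate median of DMSO wells and 100% = zero luminescence signal; higher percent means less beta-gal luminescence so fewer parasites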
Settings: T. cruzi beta-gal in NIH3T3, luminescence, 90 h; active compounds read high; concentration not given here
Procedure, shortened: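 Assay system: NIH/3T3 fibroblasts plus reporter T. cruzi. Amount: NIH/3T3 cells, 5,000 per well. Buffer or medium: DMEM, 2% fetal bovine serum. Doses: compound pinned at 50 nL/well, DMSO. Schedule: ≥90 h infection period, 3 h prior cell attachment. Signal: luminescent β-galactosidase signal after 60 min lysis. Read-out: parasite load inhibition, %.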

Compound | inhibition
COc1ccc(N2C(=O)/C(=C/c3ccco3)C(=O)NC2=S)cc1 | -2.75%
COc1ccc(-n2c(O)c(C(C)=Nc3ccc4c(c3)CCC4)c(=O)[nH]c2=O)cc1 | -27.7%
O=C(NCC(c1cccnc1)N1CCN(c2ccccc2)CC1)Oc1ccccc1 (stereo not given) | 64.2% (active)
CC1=CC(=Cc2sc3ccccc3[n+]2C)C=C(C)O1 | 81.1% (active)
CCOc1ccc(-c2cc(C)[n+](CCN(CC)CC)c(-c3ccc(OCC)cc3)c2)cc1 | 64.1% (active)
CCOP(=O)(OCC)C(NC(=O)NC)C(N)=O (stereo not given) | 2.29%
COc1ccc(CNCCc2c[nH]c3ccccc23)cc1OC | 8.16%
COc1cccc(CN2CCCC(C(=O)c3ccccc3SC)C2)c1O (stereo not given) | 0.0491%
Cc1ccc(C)c(NC2=NCCCS2)c1 | 8.9%
CCN1CC2C3CCC(C)(O3)C2C1 (stereo not given) | -4.25%
COC(=O)C(c1ccccc1)N1CCCCCC1 (stereo not given) | -2.88%
CC1=C(C(=O)Nc2ccccc2)SCCO1 | -24.2%
COc1cccc(OC)c1C(=O)NC(=S)N1C[C@H]2C[C@H](C1)c1cccc(=O)n1C2 | 0.307%
CCCCCCCCCCCCn1ccc(=N)cc1 | 58.9% (active)
CN1CCC(OC(=O)c2cccc(F)c2)CC1 | 58.3% (active)
Cc1ccc(C2CN(C)CC2C(=O)c2ccc(F)cc2)cc1 (stereo not given) | -5.25%
CC(=O)c1c(O)n(C2CCCCCC2)c(=O)[nH]c1=O | -10.9%
CCOc1ccc(CN(CCCl)CCCl)cc1C(=O)OC | -1.04%

Compound | inhibition
COc1cc(C(c2c(O)c3ccccc3oc2=O)c2c(C)n(C)n(-c3ccccc3)c2=O)ccc1O (stereo not given) | -33%
COc1ccccc1-n1c(O)c(C=NC2CC2)c(=O)[nH]c1=O | -10.6%
Cc1ccc(-c2nn(CCC#N)cc2C(=O)O)cc1C | -14.3%
CCC/C(=N\O)c1c[nH]c2ccccc12 | -2.44%
CCc1nc2ccccc2c(=O)n1-c1cccc(OC)c1 | -3.64%
O=C(NC(c1ccc(Cl)cc1)P(=O)(Oc1ccccc1)Oc1ccccc1)OCc1ccccc1 (stereo not given) | 12.3%
CC(C)c1ccc(-n2c(O)c(/C=N/N3CCOCC3)c(=O)[nH]c2=S)cc1 | -9.55%
COc1ccc(Br)cc1CNCCc1cccc(Cl)c1 | 56.8% (active)
C=CCN1C(=O)NC(=O)/C(=C/c2ccc(OCC(=O)Nc3ccc(C)cc3)cc2)C1=O | 12.8%
COc1ccccc1N1CCN(C(CNC(=O)Oc2ccccc2)c2cccnc2)CC1 (stereo not given) | 61.2% (active)
COc1ccc(CNCCc2ccc3c(c2)OCO3)c(OC)c1OC | 50.2%
CC(C)Oc1cccc(C(=O)C2CCCN(C3CCOCC3)C2)c1 (stereo not given) | -14%
CN1C2C=C(N(C(=O)c3ccc(Cl)cc3)c3ccccc3)CC1CC2 (stereo not given) | 9.22%
c1ccc(CCN2CCC3(CC2)OCCO3)cc1 | 8.57%
C[C@@]1([C@@H](NP(=O)(c2ccccc2)c2ccccc2)c2ccccc2)C[C@H]1CCO | 1%
O=C1N=c2ccccc2=C/C1=C\c1c(O)[nH]c(=S)[nH]c1=O | -14%
O=C(c1ccccc1[N+](=O)[O-])N1CCC2(CC1)OCCO2 | -12.5%
